# In ChEMBL document CHEMBL1149232, “An aminomethylpyrimidine DPP-IV inhibitor with improved properties” (Bioorg Med Chem Lett, 2004):
# Experiments:
# Cytochrome P450 3A4 = Cytochrome P450 3A4 (Homo sapiens, UniProt P08684); test: Inhibition of human liver microsome Cytochrome P3A4; type: microsomes
# Summary of the method: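 CYP3A4 inhibition was measured by a published fluorometric method using BFC as the substrate.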
# [1] = Octanol water partition coefficient was determined at pH 7.4; type: physicochemical
# Sequence of Cytochrome P450 3A4 (P08684 whole entry): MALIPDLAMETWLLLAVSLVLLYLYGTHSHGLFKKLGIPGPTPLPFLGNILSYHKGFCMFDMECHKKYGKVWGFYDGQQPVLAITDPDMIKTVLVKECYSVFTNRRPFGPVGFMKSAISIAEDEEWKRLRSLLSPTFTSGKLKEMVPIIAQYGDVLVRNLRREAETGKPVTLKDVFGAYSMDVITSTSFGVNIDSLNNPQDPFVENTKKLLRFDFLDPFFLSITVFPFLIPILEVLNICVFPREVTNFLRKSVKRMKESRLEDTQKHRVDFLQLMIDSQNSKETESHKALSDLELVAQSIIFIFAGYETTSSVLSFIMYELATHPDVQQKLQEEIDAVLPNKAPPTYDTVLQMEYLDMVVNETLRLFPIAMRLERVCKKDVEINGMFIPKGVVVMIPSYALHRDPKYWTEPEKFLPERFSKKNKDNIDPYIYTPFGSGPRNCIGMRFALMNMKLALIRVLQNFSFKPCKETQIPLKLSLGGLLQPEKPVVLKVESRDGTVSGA
IC50 (Cytochrome P450 3A4),logD [1],Structure (SMILES)
5.4 µM,3,NCc1c(N)nc(-c2ccccc2)nc1-c1ccc(Cl)cc1Cl
,0.4,NCc1c(N)nc(N)nc1-c1ccc(Cl)cc1Cl
,1.6,COc1nc(N)c(CN)c(-c2ccc(Cl)cc2Cl)n1
,1.4,Cc1nc(N)c(CN)c(-c2ccc(Cl)cc2Cl)n1
